# CHRM5 PAM: human M5 muscarinic receptor positive allosteric modulators, primary screen, CHO-K1 cells, Fluo-8 calcium fluorescence | Muscarinic acetylcholine receptor M5 (Homo sapiens), P08912 | CHO-K1 hM5, ACh EC20 PAM; 0% = ACh EC20, 100% = ACh EC100 | activation, % at 3 µM | actives 0.3% (n = 360,000) | AID 624038, 2012;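 active = activation above the run cutoff, the mean activation of all test compounds plus 3 SD, cut at about 18% in these data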
# Target sequence (P08912 whole entry, looked up): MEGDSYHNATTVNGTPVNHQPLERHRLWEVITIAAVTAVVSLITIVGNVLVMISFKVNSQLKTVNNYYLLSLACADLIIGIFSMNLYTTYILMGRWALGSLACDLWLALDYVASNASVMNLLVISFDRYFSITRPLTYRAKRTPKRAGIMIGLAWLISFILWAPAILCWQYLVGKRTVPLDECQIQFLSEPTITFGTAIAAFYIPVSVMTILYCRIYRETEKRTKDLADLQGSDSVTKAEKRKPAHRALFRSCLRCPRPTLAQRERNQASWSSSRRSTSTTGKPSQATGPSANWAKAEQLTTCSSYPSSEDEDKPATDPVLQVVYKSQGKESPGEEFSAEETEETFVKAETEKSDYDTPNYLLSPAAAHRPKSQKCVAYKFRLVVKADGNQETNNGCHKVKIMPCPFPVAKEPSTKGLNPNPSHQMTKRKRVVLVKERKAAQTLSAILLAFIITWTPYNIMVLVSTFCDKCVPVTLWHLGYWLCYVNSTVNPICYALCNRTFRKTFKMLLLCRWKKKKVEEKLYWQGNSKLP
#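 Assay system: CHO-K1 hM5 cells. Also added: acetylcholine at EC20 concentration, added after compound. Dosing: 3 µM, single dose. Times: compound preincubation 140 s before EC20 acetylcholine addition. Signal: Fluo-8 calcium fluorescence. Measure: % activation relative to EC20 and EC100 ACh responses. Repeats: singlicate, one well per test compound.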
# M5 ag: human M5 muscarinic receptor agonists, primary screen, CHO-K1 cells, Fluo-8 calcium fluorescence; actives 0.19% (n = 360,000); CHO-K1 hM5 cells; 0% DMSO wells, 100% maximal acetylcholine response; activation, % at 3 µM; Muscarinic acetylcholine receptor M5 (Homo sapiens), P08912;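 active = activation above the run's mean over test compounds plus 3 SD, cut at about 23% in these data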;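 also: signal is peak over basal fluorescence ratio across the kinetic read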
# M5 antag: human M5 muscarinic receptor antagonists, primary screen, CHO cells, Fluo-8 calcium fluorescence | CHO-hM5 cells, ACh EC80 | inhibition, % at 3 µM | actives 0.59% (n = 360,000) | AID 624040, 2012;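 active = inhibition above a per-plate cutoff, the mean of that plate's test compounds plus 3 SD, cut at about 27% in these data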;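 also: 0% = acetylcholine EC80 with DMSO and 100% = DMSO without agonist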
# CHRM1 agonist: human M1 muscarinic receptor agonists, primary screen, Fluo-8 calcium fluorescence, CHO-K1 cells, HTS. Muscarinic acetylcholine receptor M1 (Homo sapiens), P11229. actives 0.33% (n = 360,000). activation, % at 3 µM. CHO-K1 hM1, agonist mode; 0% DMSO, 100% acetylcholine EC100;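 active = activation above the run's mean compound activation plus 3 SD, cut at about 16% in these data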;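 also: peak over basal fluorescence ratio within a 140 s kinetic read after compound addition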
# M1 PAM: human M1 muscarinic receptor positive allosteric modulators, primary screen, CHO-K1 cells, Fluo-8 calcium fluorescence, 1536-well; CHO-K1 hM1, ACh EC20; 0% = ACh EC20, 100% = maximal ACh; AID 588819, 2011; Muscarinic acetylcholine receptor M1 (Homo sapiens), P11229; activation, % at 3 µM; actives 0.088% (n = 360,000); in the data active = activation above about 19%, passing the limit was not always enough
# M1 antag: human M1 muscarinic receptor antagonists, primary screen, CHO-K1 cells, Fluo-8 calcium fluorescence, 1536-well | Muscarinic acetylcholine receptor M1 (Homo sapiens), P11229 | CHO-K1 hM1, ACh EC80 antagonist | inhibition, % at 3 µM | actives 1.3% (n = 360,000);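 active = percent inhibition above its own plate's cutoff, namely the mean of that plate's compound wells plus 3 SD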;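 also: peak over basal fluorescence ratio during 140 s after agonist addition; 0% = ACh EC80 plus DMSO and 100% = DMSO alone without agonist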
# The depositor's hits bear a star; . = not tested or not shown; ! = not confirmed by another sample. The list is not random: actives were taken first. Their share in the collection is about 2%.
SMILES,CHRM5 PAM,M5 ag,M5 antag,CHRM1 agonist,M1 PAM,M1 antag
C/C(CC(=O)Nc1ccccc1Br)=N\NC(=O)C(=O)N1CCCC1,61*,-6,2,-1,7,-2
COc1ccccc1N(C)S(=O)(=O)c1ccc(C(=O)NCc2ccc3c(c2)OCO3)cc1,-15,3,8,-5,-8,18
COc1ccc(C2c3c(-c4cc(Cl)c(C)cc4O)n[nH]c3C(=O)N2Cc2cccnc2)cc1OC (stereo not given),4,-3,-9,-6,-21,80*
O=C(Nc1ccc2c(c1)OCCO2)C(c1cc2ccccc2o1)N1CCN(C/C=C/c2ccccc2)CC1 (stereo not given),-18,0,10,-3,-25,36*
Cc1noc(C)c1CSc1nc2ccccc2[nH]1,0,-4,-3,-8,-20,24*
CCc1cc(-c2nnn(-c3cc(C(C)C)ccc3C)c2CC)ccc1-c1cn(CCc2c[nH]c3ccccc23)nn1,1,1,-1,-2,8,-15
Cc1ccnc(NS(=O)(=O)c2ccc(NS(C)(=O)=O)cc2)n1,17,1,-5,0,0,10
Cc1cc(NC(=O)CN2C(=O)NC3(CCC(C)CC3)C2=O)no1 (stereo not given),4,-3,0,-8,4,-10
O=C(NCc1ccccc1)c1ccc(CN2CCOCC2)cc1,-1,1,-1,-3,8,-5
Cc1cccc(OCC(=O)Nc2nc3ccc([N+](=O)[O-])cc3s2)c1C,2,1,-11,-2,0,4
Cc1c(C(=O)OC(C)CCN(C)C)oc2ccccc12 (stereo not given),-13,-5,7,-5,-22,98*
O=[N+]([O-])c1ccc(N/N=C/c2c[nH]c3ccccc23)cc1,-18,3,28*,14,-7,34*
Cc1cc([N+](=O)[O-])ccc1-c1ccc(/C=N/NC(=O)c2ccc(Br)o2)o1,-3,246*,-4,-1,1,-4
COc1ccc(NC(=O)C2C3C=CC(C3)C2C(=O)O)cc1 (stereo not given),1,2,1,-3,10,-12
O=C(NNC(=O)c1ccncc1)Nc1ccccc1,-4,-2,16,-3,12,-6
COc1ccc(NC(=O)Cn2c(=O)n(CC3CCCO3)c(=O)c3cc(OC)c(OC)cc32)cc1OC (stereo not given),4,1,0,-1,16,-17
O=C(Cc1cccs1)Nc1cccc(-c2nc3cc4ccccc4cc3[nH]2)c1,-18,-2,27*,-8,-14,23
COc1cccc(CN2CCN(Cc3cc(OC)c(OC)c(OC)c3)CC2)c1OC,-6,-3,7,-4,10,-14
Cc1cccc(C)c1NC(=O)c1cn(-c2ccccc2)nc1-c1ccccc1,-3,-5,2,-10,7,-14
Cc1ccc(C)c(NCCCCC(=O)O)c1,8,4,-4,-1,3,4
Cc1ccc(NC(=O)c2ccc(Nc3ccccc3F)nc2)cc1,-5,-1,4,-7,-3,4
Cc1cc(C(c2ccc(O)cc2)c2cc(C)c(O)cc2C)c(C)cc1O,-1,37*,7,42*,9,9
Cc1cccc(C2(c3cccc(C)c3)CC2C(=O)Nc2ccc([N+](=O)[O-])cc2O)c1 (stereo not given),-21,2,33*,-3,-15,25
COc1ccc(-c2ccc(CN3C(C)C(=O)N(Cc4cn(CCC5OCCO5)nn4)CCS3(=O)=O)cc2)cc1 (stereo not given),-3,-1,8,-8,-6,4
COc1ccc(/C=N/NC(=O)c2ccc(CN3c4cccc5cccc(c45)S3(=O)=O)cc2)cc1,-7,-2,12,16*,-7,-10
SMILES,CHRM5 PAM,M5 ag,M5 antag,CHRM1 agonist,M1 PAM,M1 antag
O=C(Cc1ccccc1Cl)c1ccccc1,9,-2,-2,2,32*,-14
C=CCn1c(C)cc(C(=O)CSc2nc3ccccc3[nH]2)c1C,-23,11,20,1,-27,39*
CCn1nc(C(=O)N2CCN(Cc3nc4ccccc4s3)CC2)c2ccccc2c1=O,-36,7,20,-2,-17,38*
CCCCCC(=O)Nc1cccc(C2=NOC3(C2)C[C@H](C(N)=O)N(C(=O)c2ccccc2)C3)c1 (stereo not given in full),19*,3,3,3,16,-9
COc1ccc(NS(=O)(=O)c2cccc(NC(=O)c3ccc(Cl)nc3)c2)cc1,-18,5,35*,3,-12,24
COc1cc(C(=S)N2CCN(C(c3ccccc3)c3ccccc3)CC2)cc(OC)c1O,8,-8,-1,-4,7,-14
S=C(Nc1ccc(Cl)cc1)NC1CCCCC1,-11,1,7,0,-5,1
CCNC(=O)c1cc2c(c(-c3cccc(-c4cccnc4)c3)n1)[C@H](CCO)N(S(C)(=O)=O)C2,3,2,-3,.,.,.
O=C(Nc1ccc(Br)cc1Br)Nc1cccc2[nH]c([C@@H]3O[C@H](CO)[C@@H](O)[C@H](O)[C@H]3O)nc12,-3,5,-2,2,-1,-8
Cc1cccc(OCCCCCn2ccnc2)c1,-5,-3,-1,17*,-3,11
COc1cccc(CN2CCN(C(c3ccccc3)c3ccccc3)CC2)c1O,-28,-21,16,-8,-29,91*
COc1ccc(C2c3ccc(O)cc3Oc3ncn(CCN4CCOCC4)c(=N)c32)cc1OC (stereo not given),5,4,-5,10,-2,-15
CCC/C=C/c1ccc(CN2C(C(C)C)C(=O)N(Cc3cn(CC4CCCCC4)nn3)CCS2(=O)=O)cc1 (stereo not given),5,1,-13,-3,0,-5
Cc1ccc2c(c1)C(=O)N1[C@H]3c4cc(Cl)ccc4OC[C@@H]3[C@H](c3ccccc3)[C@]1(C)C(=O)N2,-3,4,-6,-2,-4,-3
O=C(c1ccc(Cl)cc1)[C@@H]1[C@@H]2C(=O)N(c3ccc(Cl)cc3)C(=O)[C@@H]2C2c3ccccc3C=NN21 (stereo not given in full),-8,-2,14,-6,4,-4
O=C(CN1CCN(C(=O)CNC(=O)c2ccc(N3CCCC3=O)cc2)CC1)Nc1cccc(F)c1,1,-1,3,2,14,-13
CCOc1ccc(-c2c(C(=O)N/N=C/c3ccsc3)nnn2-c2nonc2N)cc1,-5,15,11,28*,9,-8
